Experimental data published in ChEMBL document CHEMBL4257537, “Design, synthesis, and biological evaluation of m-amidophenol derivatives as a new class of antitubercular agents” (Medchemcomm, 2018).
≈ marks a conversion by molar mass, not a printed value.

Experiments:
[1] = tested on: Mycobacterium tuberculosis; test: Antitubercular activity against Mycobacterium tuberculosis H37Ra after 5 days by luminescence assay; type: functional; conditions: 120 h
Method in brief: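 Compounds were 10-point two-fold dilutions in 7H9-Tw-OADC, top 100 µg/mL, final DMSO 2%. Controls were INH 1 µg/mL (zero growth) and DMSO (maximum growth). RLU was read daily in triplicate over days 0–5. Percent growth was fitted to a Gompertz model, and MIC was taken where the inflection point meets the lower asymptote.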

[2] = tested on: Mycobacterium tuberculosis; test: Antimycobacterial activity against Mycobacterium tuberculosis H37Rv after 7 days by microplate alamar blue assay; type: functional; conditions: 168 h
Method in brief: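 Each well held a 1/100 culture dilution plus 10-point two-fold DMSO dilutions (top 100 µg/mL, final DMSO 2%). INH and RIF were the positive controls. After 7 days at 37 °C, Tween 80 and alamarBlue were added for 16–24 h. MIC was the lowest concentration preventing the blue-to-pink change.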

Staphylococcus aureus = test: Toxicity in Staphylococcus aureus after 18 to 24 hrs by two-fold serial dilution method; type: organism-based
Escherichia coli = test: Toxicity in Escherichia coli after 18 to 24 hrs by two-fold serial dilution method; type: organism-based
HepG2 = test: Cytotoxicity against human HepG2 cells after 72 hrs by MTT assay; type: cell-based; conditions: HepG2, 72 h
RAW264.7 = test: Cytotoxicity against mouse RAW264.7 cells after 72 hrs by MTT assay; type: cell-based; conditions: RAW264.7, 72 h
Enterococcus faecalis = test: Toxicity in Enterococcus faecalis after 18 to 24 hrs by two-fold serial dilution method; type: organism-based
[3] = Selectivity index, ratio of IC50 for human HepG2 cells to MIC for Mycobacterium tuberculosis H37Ra; type: toxicity; conditions: read-out: Selectivity Index
[4] = Selectivity index, ratio of IC50 for mouse RAW264.7 cells to MIC for Mycobacterium tuberculosis H37Ra; type: toxicity; conditions: read-out: Selectivity Index

Question: With `O=C(O)c1cc(Cc2ccccc2)cc(NC(=O)c2ccccc2)c1` as the compound, how does the MIC [1] read?
Answer: > 50 µg/mL

Question: With `CC(C)C(=O)Nc1cc(O)cc(Cc2ccccc2)c1` as the compound, how does the MIC [1] read?
Answer: 5 µg/mL (≈ 18.6 µM)

Question: For `O=C(Nc1cc(O)cc(Cc2ccccc2)c1)c1ccc(OC(F)(F)F)cc1`, which MIC [1] is on record?
Answer: 10 µg/mL (≈ 25.8 µM)

Question: For `Cc1ccc(C)c(Cc2cc(O)cc(NC(=O)C3CCCCC3)c2)c1`, which MIC [1] is on record?
Answer: > 50 µg/mL

Question: Which MIC [2] does the source give for `CO[C@H]1/C=C/O[C@@]2(C)Oc3c(C)c(O)c4c(O)c(c(/C=N/N5CCN(C)CC5)c(O)c4c3C2=O)NC(=O)/C(C)=C\C=C\[C@H](C)[C@H](O)[C@@H](C)[C@@H](O)[C@@H](C)[C@H](OC(C)=O)[C@@H]1C` [RIFAMPIN] here?
Answer: 0.003 µg/mL (≈ 0.00365 µM)

Question: With `Nc1cc(Cc2ccccc2)cc(NC(=O)c2ccccc2)c1` as the compound, how does the MIC [1] read?
Answer: 10 µg/mL (≈ 33.1 µM)

Question: With `O=C(Nc1cc(O)cc(C(O)c2ccccc2)c1)c1ccccc1` (stereo unspecified) as the compound, how does the MIC [1] read?
Answer: > 50 µg/mL

Question: For `O=C(Nc1cc(O)cc(Cc2ccccc2)c1)c1cccc(Cl)c1`, which MIC [1] is on record?
Answer: 2.5 µg/mL (≈ 7.4 µM)

Question: For `O=C(Nc1cc(O)cc(Cc2ccccc2)c1)c1cccnc1Cl`, which MIC [1] is on record?
Answer: 5 µg/mL (≈ 14.8 µM)

Question: For `O=C(Nc1cc(O)cc(Cc2ccccc2)c1)c1ccc(Cl)cc1Cl`, which MIC [1] is on record?
Answer: 5 µg/mL (≈ 13.4 µM)

Question: What does the source list for `O=C(Nc1cc(O)cc(Cc2ccccc2)c1)c1ccccc1`?
Answer: MIC [1]: 5 µg/mL (≈ 16.5 µM); MIC (Staphylococcus aureus): > 50 µg/mL; MIC (Escherichia coli): > 50 µg/mL; IC50 (HepG2): > 330 µM; IC50 (RAW264.7): > 330 µM; MIC [2]: 0.39 µg/mL (≈ 1.29 µM); MIC (Enterococcus faecalis): > 50 µg/mL; selectivity ratio [3]: > 20; selectivity ratio [4]: > 20

Question: Which MIC [1] does the source give for `O=C(Nc1cc(O)cc(Cc2ccccc2)c1)C1CC1` here?
Answer: 5 µg/mL (≈ 18.7 µM)

Question: Which MIC [1] does the source give for `CCCCCc1cc(O)cc(NC(=O)C2CCCCC2)c1` here?
Answer: > 50 µg/mL

Question: Which MIC [1] does the source give for `O=C(Nc1cc(O)cc(Cc2ccccc2)c1)c1ccccc1Cl` here?
Answer: 2.5 µg/mL (≈ 7.4 µM)

Question: Which MIC [1] does the source give for `O=C(Nc1cccc(O)c1)c1ccccc1` here?
Answer: > 50 µg/mL

Question: With `O=C(Nc1cc(O)cc(Cc2ccccc2)c1)c1ccco1` as the compound, how does the MIC [1] read?
Answer: 10 µg/mL (≈ 34.1 µM)

Question: With `Oc1cccc(Cc2ccccc2)c1` as the compound, how does the MIC [1] read?
Answer: > 50 µg/mL

Question: For `CCCc1cc(O)cc(NC(=O)C2CCCCC2)c1`, which MIC [1] is on record?
Answer: > 50 µg/mL

Question: Which MIC [1] does the source give for `O=C(Nc1cc(O)cc(Cc2ccccc2)c1)C(F)(F)F` here?
Answer: > 50 µg/mL

Question: For `CC(C)(C)C1CCC(C(=O)Nc2cc(O)cc(Cc3ccccc3)c2)CC1` (stereo unspecified), which MIC [1] is on record?
Answer: > 50 µg/mL

Question: For `CC(C)CCc1cc(O)cc(NC(=O)C2CCCCC2)c1`, which MIC [1] is on record?
Answer: > 50 µg/mL

Question: Which MIC [1] does the source give for `O=C(Nc1cc(O)cc(Cc2ccccc2)c1)c1ccc(C2CCCCC2)cc1` here?
Answer: > 50 µg/mL

Question: Which MIC [1] does the source give for `COc1cc(Cc2ccccc2)cc(NC(=O)c2ccccc2)c1` here?
Answer: > 50 µg/mL

Question: For `CC(=O)Nc1cc(O)cc(Cc2ccccc2)c1`, which MIC [1] is on record?
Answer: > 100 µg/mL

Question: With `O=C(Nc1cc(O)cc(Cc2ccccc2)c1)c1cccs1` as the compound, how does the MIC [1] read?
Answer: 2.5 µg/mL (≈ 8.08 µM)

Question: For `Cc1ccc(C(=O)Nc2cc(O)cc(Cc3ccccc3)c2)cc1`, which MIC [1] is on record?
Answer: 1.25 µg/mL (≈ 3.94 µM)

Question: With `NNC(=O)c1ccncc1` [ISONIAZID] as the compound, how does the MIC [1] read?
Answer: 0.1 µg/mL (≈ 0.729 µM)

Question: What about the MIC [2] of the same compound?
Answer: 0.41 µg/mL (≈ 2.99 µM)

Question: With `CC(C)(C)c1ccc(C(=O)Nc2cc(O)cc(Cc3ccccc3)c2)cc1` as the compound, how does the MIC [1] read?
Answer: 2.5 µg/mL (≈ 6.95 µM)

Question: For `Cc1nnsc1C(=O)Nc1cc(O)cc(Cc2ccccc2)c1`, which MIC [1] is on record?
Answer: 10 µg/mL (≈ 30.7 µM)

Question: With `O=C(Nc1cc(O)cc(Cc2ccccc2)c1)N1CCOCC1` as the compound, how does the MIC [1] read?
Answer: 12.5 µg/mL (≈ 40 µM)

Question: Which MIC (Staphylococcus aureus) does the source give for `CC1(C)S[C@@H]2[C@H](NC(=O)[C@H](N)c3ccc(O)cc3)C(=O)N2[C@H]1C(=O)O` [AMOXICILLIN] here?
Answer: 0.78 µg/mL (≈ 2.13 µM)

Question: With `O=C(Nc1cc(O)cc(Cc2ccccc2)c1)c1ccc(Cl)cc1` as the compound, how does the MIC [1] read?
Answer: 2.5 µg/mL (≈ 7.4 µM)

Question: For `O=C(Nc1cc(O)cc(Cc2ccccc2)c1)c1cc(C(F)(F)F)cc(C(F)(F)F)c1`, which MIC [1] is on record?
Answer: > 25 µg/mL

Question: For `O=C(Nc1cc(O)cc(Cc2ccccc2)c1)C1CCOCC1`, which MIC [1] is on record?
Answer: 6.25 µg/mL (≈ 20.1 µM)

Question: Which MIC (Staphylococcus aureus) does the source give for `CC1COc2c(N3CCN(C)CC3)c(F)cc3c(=O)c(C(=O)O)cn1c23` (stereo unspecified) [OFLOXACIN] here?
Answer: 0.31 µg/mL (≈ 0.858 µM)

Question: And the MIC (Escherichia coli)?
Answer: 1.25 µg/mL (≈ 3.46 µM)

Question: With `CC(C)(C)C(=O)Nc1cc(O)cc(Cc2ccccc2)c1` as the compound, how does the MIC [1] read?
Answer: 2.5 µg/mL (≈ 8.82 µM)

Question: For `O=C(Nc1cc(O)cc(Cc2ccccc2)c1)C1CCCC1`, which MIC [1] is on record?
Answer: 2.5 µg/mL (≈ 8.46 µM)

Question: For `O=C(Nc1cc(O)cc(Cc2ccccc2)c1)c1ccc([N+](=O)[O-])cc1`, which MIC [1] is on record?
Answer: > 50 µg/mL

Question: For `O=C(Nc1cc(O)cc(Cc2ccccc2)c1)c1ccc(F)c(Cl)c1`, which MIC [1] is on record?
Answer: 5 µg/mL (≈ 14.1 µM)

Question: For `O=C(Nc1cc(O)cc(Cc2ccccc2)c1)c1ccc(C(F)(F)F)cc1`, which MIC [1] is on record?
Answer: 5 µg/mL (≈ 13.5 µM)

Question: For `CCC1CCC(C(=O)Nc2cc(O)cc(Cc3ccccc3)c2)CC1` (stereo unspecified), which MIC [1] is on record?
Answer: 2.5 µg/mL (≈ 7.41 µM)

Question: Which MIC [1] does the source give for `O=C(Nc1cc(O)cc(Cc2ccccc2)c1)C1CCCCC1` here?
Answer: 0.625 µg/mL (≈ 2.02 µM)

Question: And the MIC (Staphylococcus aureus)?
Answer: > 50 µg/mL

Question: What about the MIC (Escherichia coli) of the same compound?
Answer: > 50 µg/mL

Question: And the IC50 (HepG2)?
Answer: > 161 µM

Question: What about the IC50 (RAW264.7) of the same compound?
Answer: > 323 µM

Question: And the MIC [2]?
Answer: 0.39 µg/mL (≈ 1.26 µM)

Question: What about the MIC (Enterococcus faecalis) of the same compound?
Answer: > 50 µg/mL

Question: And the selectivity ratio [3]?
Answer: > 80

Question: What about the selectivity ratio [4] of the same compound?
Answer: > 160

Question: Which MIC [1] does the source give for `O=C(Nc1cc(O)cc(Cc2ccccc2)c1)C12CC3CC(CC(C3)C1)C2` here?
Answer: > 50 µg/mL
